ChEMBL document CHEMBL1914395, “Design, synthesis, and biological evaluation of callophycin A and analogues as potential chemopreventive and anticancer agents” (Bioorg Med Chem, 2011)

Key:
[1] = target: NAD(P)H dehydrogenase [quinone] 1 (Mus musculus) (UniProt Q64669); assay: Induction of quinone reductase 1 activity in mouse Hepa-1c1c7 cells at 50 uM by MTT assay relative to untreated control; assay type: cell-based
Outline: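 Hepa 1c1c7 murine hepatoma cells treated with compound at 50 μM. QR1 measured by NADPH-dependent, menadiol-mediated reduction of MTT to formazan. Protein measured by crystal violet staining of identical plates. Specific activity is nmol formazan per mg protein per min. Induction ratio is treated versus DMSO-treated control.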

[2] = target: NAD(P)H dehydrogenase [quinone] 1 (Mus musculus) (UniProt Q64669); assay: Induction of quinone reductase 1 activity in mouse Hepa-1c1c7 cells assessed as cell survival at 50 uM by MTT assay relative to control; assay type: cell-based
Aromatase = target: T1, Aromatase (Homo sapiens, UniProt P11511); assay: Inhibition of aromatase at 50 uM after 10 mins preincubation by plate reader relative to control
T1 sequence (P11511 whole entry): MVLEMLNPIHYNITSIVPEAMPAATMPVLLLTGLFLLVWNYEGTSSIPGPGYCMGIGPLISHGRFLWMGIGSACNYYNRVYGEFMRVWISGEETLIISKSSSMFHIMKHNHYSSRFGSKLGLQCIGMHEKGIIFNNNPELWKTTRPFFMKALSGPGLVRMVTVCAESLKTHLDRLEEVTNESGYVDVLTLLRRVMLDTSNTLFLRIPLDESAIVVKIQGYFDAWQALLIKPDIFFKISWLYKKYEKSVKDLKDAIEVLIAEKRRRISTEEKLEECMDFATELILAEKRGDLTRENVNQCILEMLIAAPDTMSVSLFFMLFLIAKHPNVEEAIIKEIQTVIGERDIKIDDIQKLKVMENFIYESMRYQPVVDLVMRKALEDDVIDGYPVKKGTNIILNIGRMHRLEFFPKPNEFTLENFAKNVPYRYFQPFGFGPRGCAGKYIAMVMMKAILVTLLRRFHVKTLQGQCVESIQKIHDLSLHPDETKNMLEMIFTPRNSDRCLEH
Outline: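 CYP19 enzyme. Compound pre-incubated 10 min with an NADPH-regenerating system (NADP+, glucose 6-phosphate, G6PDH, MgCl2, albumin) in 50 mM potassium phosphate pH 7.4. Enzyme and 0.4 μM dibenzylfluorescein substrate then added, 30 min at 37 °C. Quenched with 2 N NaOH and incubated a further 2 h at 37 °C. Fluorescence read at ex 485/em 530 nm. Compound tested at 50 μM.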

[3] = target: T2, Nitric oxide synthase, inducible (Mus musculus) (UniProt P29477); assay: Inhibition of iNOS-mediated nitric oxide production in LPS-stimulated mouse RAW 264.7 cells at 50 uM pretreated 15 mins before LPS challenge measured after 20 hrs relative to control; assay type: cell-based
T2 sequence (whole entry): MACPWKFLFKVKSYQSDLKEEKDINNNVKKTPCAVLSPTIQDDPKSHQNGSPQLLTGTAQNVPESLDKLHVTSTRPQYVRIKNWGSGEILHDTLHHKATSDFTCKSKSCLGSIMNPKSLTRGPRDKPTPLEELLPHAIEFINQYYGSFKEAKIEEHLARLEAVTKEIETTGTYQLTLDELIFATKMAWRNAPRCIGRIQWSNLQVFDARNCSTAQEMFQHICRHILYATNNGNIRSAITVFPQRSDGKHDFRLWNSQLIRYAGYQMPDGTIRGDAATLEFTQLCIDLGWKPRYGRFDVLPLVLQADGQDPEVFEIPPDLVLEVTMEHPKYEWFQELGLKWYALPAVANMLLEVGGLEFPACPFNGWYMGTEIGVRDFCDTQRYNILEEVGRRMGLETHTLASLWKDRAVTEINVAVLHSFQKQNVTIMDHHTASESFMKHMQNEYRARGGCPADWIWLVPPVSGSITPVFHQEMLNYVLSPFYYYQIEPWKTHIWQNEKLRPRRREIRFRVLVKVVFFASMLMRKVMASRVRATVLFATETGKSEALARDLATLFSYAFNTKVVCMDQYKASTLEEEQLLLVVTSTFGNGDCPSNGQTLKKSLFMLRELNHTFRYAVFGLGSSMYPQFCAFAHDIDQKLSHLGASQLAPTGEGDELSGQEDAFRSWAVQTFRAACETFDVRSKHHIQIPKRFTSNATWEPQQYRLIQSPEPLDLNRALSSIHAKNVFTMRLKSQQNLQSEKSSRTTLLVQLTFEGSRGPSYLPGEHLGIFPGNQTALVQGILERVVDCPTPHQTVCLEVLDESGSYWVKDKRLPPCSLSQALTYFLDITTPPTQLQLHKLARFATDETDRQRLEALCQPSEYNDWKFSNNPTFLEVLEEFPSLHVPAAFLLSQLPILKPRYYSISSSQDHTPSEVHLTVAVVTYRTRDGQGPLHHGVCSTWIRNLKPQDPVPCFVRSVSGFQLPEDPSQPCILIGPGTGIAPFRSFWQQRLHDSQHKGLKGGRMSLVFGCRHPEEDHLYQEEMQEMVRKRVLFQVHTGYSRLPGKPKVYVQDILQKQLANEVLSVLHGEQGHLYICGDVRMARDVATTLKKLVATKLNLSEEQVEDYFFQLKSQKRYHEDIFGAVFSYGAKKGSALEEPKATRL
Outline: (§1)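 RAW 264.7 cells cultured 24 h at 37°C, then given serially diluted compounds for 15 min before LPS (1 μg/mL) for 20 h. Nitrite in the medium measured with Griess reagent at 540 nm against a sodium nitrite standard curve. Cytotoxicity checked by SRB under the same conditions.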

[4] = target: T2, Nitric oxide synthase, inducible (Mus musculus); assay: Inhibition of iNOS-mediated nitric oxide production in LPS-stimulated mouse RAW 264.7 cells assessed as cell survival at 50 uM pretreated 15 mins before LPS challenge measured after 20 hrs relative to control; assay type: cell-based
Outline: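 RAW 264.7 cells were incubated at 37°C, 5% CO2 for 24 h. They were then exposed to compound for 15 min before LPS (1 μg/mL) was added for 20 h. Cytotoxicity was measured by SRB staining under the same conditions. Survival is expressed as % relative to vehicle-treated controls at 50 μM.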

HEK293 [5] = assay: Inhibition of TNF-alpha-induced NFkappaB activation in human HEK293 cells at 50 uM after 6 hrs by luciferase assay relative to control; assay type: cell-based
Outline: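 Cells incubated 6 h with TNFα plus test compound, then luciferase activity measured. Results expressed as percent of TNFα-treated control. Screening concentration 50 μM.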

HEK293 [6] = assay: Inhibition of TNF-alpha-induced NFkappaB activation in human HEK293 cells assessed as cell survival at 50 uM after 6 hrs by luciferase assay relative to control; assay type: cell-based
MCF7 = assay: Antiproliferative activity against human MCF7 cells assessed as survival at 50 uM after 72 hrs by SRB assay relative to control; assay type: functional; settings: MCF7, 72 h, read-out: Survival
Outline: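 MCF7 cells (1 × 10^4 per well) were plated onto compound and kept at 37°C, 5% CO2 for 72 h. Cells were fixed in 10% TCA for 30 min and stained with 0.4% SRB in 1% acetic acid for 30 min. Bound dye was dissolved in 10 mM Tris (pH 10.0) and read at 515 nm. Survival is given as % of DMSO-treated controls, screened at 50 μM.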

[7] = target: T3, Nitric oxide synthase, inducible (Mus musculus, UniProt P29477); assay: Inhibition of iNOS-mediated nitric oxide production in LPS-stimulated mouse RAW 264.7 cells pretreated 15 mins before LPS challenge measured after 20 hrs relative to control; assay type: cell-based; outline: as §1
T3 sequence (P29477 whole entry): T2 sequence (whole entry)

Chain of NAD(P)H dehydrogenase [quinone] 1 (Mus musculus) (Q64669 whole entry): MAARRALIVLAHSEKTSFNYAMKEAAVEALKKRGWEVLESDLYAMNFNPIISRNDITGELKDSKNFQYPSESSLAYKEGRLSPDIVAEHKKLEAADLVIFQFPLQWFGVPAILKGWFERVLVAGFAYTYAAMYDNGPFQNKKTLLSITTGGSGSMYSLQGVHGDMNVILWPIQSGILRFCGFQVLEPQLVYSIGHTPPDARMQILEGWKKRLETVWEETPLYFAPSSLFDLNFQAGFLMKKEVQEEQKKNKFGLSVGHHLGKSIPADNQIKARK

Compound	Ratio [1]	Survival [2] [%]	inhibition at 50 µM (Aromatase) [%]	inhibition [3] [%]	Survival [4] [%]	inhibition (HEK293 [5]) [%]	Survival (HEK293 [6]) [%]	viability at 50 µM (MCF7) [%]	IC50 [7] [µM]
O=C(O)[C@H]1Cc2c([nH]c3ccccc23)CN1Cc1ccccc1	1.8	108	19.2	9.9	109	41.8	89.5		
COC(=O)[C@@H]1Cc2c([nH]c3ccccc23)CN1S(C)(=O)=O	1.6	85.8	30.5	10.6	91.9	38.6	153	72.5	
CS(=O)(=O)N1Cc2[nH]c3ccccc3c2C[C@@H]1C(=O)O	1.9	80.6	30.7	5	93.1	-2.3	178	88.7	
C#CCN1Cc2[nH]c3ccccc3c2C[C@H]1C(=O)OC	1.7	89.6	24.4	22.3	84.4	21.1	117	81.1	
O=C(O)[C@H]1Cc2c([nH]c3ccccc23)CN1S(=O)(=O)c1ccc(Br)cc1	1.3	88.3	32.3	56.2	103	50.9	252	91.2	46.1
COC(=O)[C@H]1Cc2c([nH]c3ccccc23)CN1S(=O)(=O)c1ccc(C)cc1	1.3	85.8	28.2	7.4	91.4	25.2	114		
O=C(O)[C@@H]1Cc2c([nH]c3ccccc23)CN1 [CYCLOMETHYLTRYPTOPHAN]	1.1	99.2	20.7	2	100	4.6	103		
Cc1ccc(S(=O)(=O)N2Cc3[nH]c4ccccc4c3C[C@H]2C(=O)O)cc1	1.4	88.8	16.9	7	85.5	42.5	272	96.5	
Cc1ccc(S(=O)(=O)N2Cc3[nH]c4ccccc4c3C[C@@H]2C(=O)O)cc1	1.2	93.8	23	2.9	102	26	195	99.8	
COC(=O)[C@@H]1Cc2c([nH]c3ccccc23)CN1Cc1ccc(OCc2ccccc2)cc1	1.8	72.8	28	58	93.9	24.7	99.7		39.2
